# Experimental data: ChEMBL document CHEMBL1131170 (J Med Chem, 1998)
# The source made the active and inactive calls. No cut-off for these calls is given here.
# Columns and labels:
# [1] = target: T1, Protein farnesyltransferase (Homo sapiens, UniProt P49354+P49356); assay: Inhibitory activity against human Farnesyltransferase; format: protein-complex assay
# Outline: (§1)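 Compounds in 100% DMSO diluted 20-fold, giving 5% DMSO final. Farnesyl transfer measured; IC50 determined.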
# [2] = target: T1, Protein farnesyltransferase; assay: inhibitory activity against human Farnesyltransferase; format: protein-complex assay; outline: as §1
# [3] = target: T1, Protein farnesyltransferase; assay: Inhibition of human Farnesyltransferase at 100 uM; format: protein-complex assay
# [4] = target: T1, Protein farnesyltransferase; assay: (§2) Inhibition of human Farnesyltransferase; format: protein-complex assay; outline: as §1
# [5] = test system: HepG2; assay: Inhibition of cholesterol biosynthesis in HepG2 cells at 2.5 uM; format: functional; settings: Homo sapiens
# Outline: (§3)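 HepG2 cells seeded on day 0; fresh medium with delipidated serum on day 3 and again on day 5, when compounds (DMSO stocks) were added for 4 h. Extracts were separated by silica TLC (petroleum ether–ethyl ether–acetic acid 75:25:1) and quantified by phosphor imaging as cholesterol incorporation.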
# [6] = test system: HepG2; assay: Inhibition of cholesterol biosynthesis in HepG2 cells at 25 uM; format: functional; settings: Homo sapiens; outline: as §3
# [7] = target: T1, Protein farnesyltransferase; assay: Inhibition of human Farnesyltransferase, inactive at 100 uM; format: protein-complex assay
# [8] = target: T1, Protein farnesyltransferase; assay: as §2; format: protein-complex assay; settings: concentration not given here; outline: as §1
# [9] = test system: HepG2; assay: Inhibition of cholesterol biosynthesis in HepG2 cells at 16 uM; format: functional; settings: Homo sapiens
# Outline: (§4)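 HepG2 cells seeded at 2 × 10^5/well on day 0, fed delipidated-serum medium on day 3 and again on day 5, when compounds in DMSO were added for 4 h. Labeled with [14C]acetate (3 µCi/mL) for 2 h, then saponified, acidified, petroleum ether extracted twice, TLC on silica (petroleum ether–ethyl ether–acetic acid 75:25:1), phosphor imaging; incorporation into cholesterol.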
# [10] = test system: HepG2; assay: Inhibition of cholesterol biosynthesis in HepG2 cells at 81 uM; format: functional; settings: Homo sapiens; outline: as §4
# [11] = target: T1, Protein farnesyltransferase; assay: Inhibition of human Farnesyltransferase using Ras-CVLS; format: protein-complex assay
# [12] = Inhibition of human Geranylgeranyl transferase using Ras-CAIL
# [13] = target: T1, Protein farnesyltransferase; assay: as §2; format: protein-complex assay; outline: as §1; remark: listed apart in the source
# [14] = test system: HepG2; assay: Inhibition of cholesterol biosynthesis in HepG2 cells at 32 uM; format: functional; settings: Homo sapiens; outline: as §4
# [15] = target: T1, Protein farnesyltransferase; assay: as §2; format: protein-complex assay; outline: as §1; remark: listed apart in the source
# [16] = target: T1, Protein farnesyltransferase; assay: as §2; format: protein-complex assay; outline: as §1; remark: listed apart in the source
# [17] = target: T1, Protein farnesyltransferase; assay: as §2; format: protein-complex assay; outline: as §1; remark: listed apart in the source
# [18] = target: T1, Protein farnesyltransferase; assay: as §2; format: protein-complex assay; settings: concentration not given here; outline: as §1; remark: listed apart in the source
# [19] = inhibition of human Geranylgeranyl transferase using Ras-CVIM
# [20] = target: T1, Protein farnesyltransferase; assay: as §2; format: protein-complex assay; outline: as §1; remark: listed apart in the source
# [21] = target: T1, Protein farnesyltransferase; assay: as §2; format: protein-complex assay; outline: as §1; remark: listed apart in the source
# [22] = test system: HepG2; assay: Inhibition of cholesterol biosynthesis in HepG2 cells at 42 uM; format: functional; settings: Homo sapiens; outline: as §4
# [23] = test system: HepG2; assay: Inhibition of cholesterol biosynthesis in HepG2 cells at 21 uM; format: functional; settings: Homo sapiens; outline: as §4
# [24] = test system: HepG2; assay: Inhibition of cholesterol biosynthesis in HepG2 cells at 106 uM; format: functional; settings: Homo sapiens; outline: as §4
Structure (SMILES),IC50 [1],IC50 [2],other results
CC(C)CCCC(C)C1CCC2C3CCC(=O)C(CCC(=O)O)C3CC[C@]12C (stereo not given in full),1.2 µM,,
CC(C)(CC(=O)O)CC(=O)OCC(=O)[C@@]1(O)CCC2C3CCC4=CC(=O)C=C[C@]4(C)[C@@]3(F)[C@@H](O)C[C@@]21C (stereo not given in full),,,inhibition [3]: 63%
CC(C)CCCC(C)C1CCC2C3CCC(=O)[C@](C)(C[C@@H](CC(=O)O)C(=O)O)C3CC[C@]12C (stereo not given in full),,,IC50 [4]: 0.19 µM
CC(CCCC(C)(C)O)[C@H]1CC[C@H]2C3CC=C4C[C@@H](O)CC[C@]4(C)[C@H]3CC[C@]12C (stereo not given in full),,,inhibition at 2.5 µM [5]: 87%; inhibition at 25 µM [6]: 90%
CCOC(=O)C[C@H](C[C@@]1(C)C(=O)CCC2C3CCC(C(C)CCCC(C)C)[C@@]3(C)CCC21)C(=O)O (stereo not given in full),> 100 µM,,
COC(=O)CC[C@@]1(C)C(=O)C[C@H](C)C2C3CCC(C(C)CCCC(C)C)[C@@]3(C)CCC21 (stereo not given in full),,> 100 µM,
CC(C)CCCC(C)C1CCC2C3CCC(=O)[C@](C)(CCC(=O)O)C3CC[C@]12C (stereo not given in full),40 µM,,
C[C@]12CC(=O)C3C(CCC4=CC(=O)CC[C@@]43C)C1CCC2C(=O)CO (stereo not given in full),,> 100 µM,
C[C@]12CCC(=O)C=C1CC[C@@H]1[C@@H]2[C@@H](O)C[C@@]2(C)[C@H]1CC[C@]2(O)C(=O)COC(=O)CCC(=O)O,,,inhibition [3]: 46%
C[C@]12C=CC(=O)C=C1CC[C@@H]1[C@@H]2[C@@H](O)C[C@@]2(C)[C@H]1CC[C@]2(O)C(=O)COC(=O)CCC(=O)O,,,inhibition [3]: 36%
CC(C)CCCC(C)C1CCC2C3CC=C4C(C)(C)C(=O)CC[C@]4(C)C3CC[C@]12C (stereo not given in full),,,inhibition [7]: inactive
C[C@H](CCC(O)C(C)(C)O)[C@H]1CC[C@@]2(C)C3=C(CC[C@]12C)[C@@]1(C)C[C@@H](OC(=O)CC(C)(O)CC(=O)O)C(=O)C(C)(C)[C@@H]1CC3 (stereo not given in full) [CLAVARIC ACID],,,inhibition [8]: 84%; inhibition at 16 µM [9]: 0%; inhibition at 81 µM [10]: 69%; IC50 [11]: 0.35 µM; IC50 [12]: 21 µM; FPTase activity (fM ug-1 min-1) [13]: 3340; inhibition at 32 µM [14]: 0%; FPTase activity (fM ug-1 min-1) [15]: 7340; inhibition ([15]; concentration not given here): 70%; FPTase activity (fM ug-1 min-1) [16]: 694; FPTase activity (fM ug-1 min-1) [17]: 2390; inhibition [18]: 81%; IC50 [19]: > 50 µM; FPTase activity (fM ug-1 min-1) [20]: 3330; FPTase activity (fM ug-1 min-1) [21]: 592
C[C@H](CCC(O)C(C)(C)O)[C@H]1CC[C@@]2(C)C3=C(CC[C@]12C)[C@@]1(C)C[C@@H](O)C(=O)C(C)(C)[C@@H]1CC3 (stereo not given in full) [CLAVARINONE],,15 µM,inhibition at 42 µM [22]: 74%; IC50 [11]: 8 µM; IC50 [12]: 35 µM; inhibition at 21 µM [23]: 59%; IC50 [19]: > 50 µM; inhibition at 106 µM [24]: 97%
C[C@]12C=C(C=O)C(=O)C=C1CCC1C2C(=O)C[C@@]2(C)C1CC[C@@]21OCOC12COCO2 (stereo not given in full),,1.2 µM,
C[C@]12C=C(C3OCCO3)C(=O)C=C1CCC1C2C(=O)C[C@@]2(C)C1CC[C@@]21OCOC12COCO2 (stereo not given in full),,38 µM,
C[C@H]1CC2C3CCC4=CC(=O)C=C[C@]4(C)C3C(=O)C[C@]2(C)[C@]12OCOC21COCO1 (stereo not given in full),,96 µM,
CC(CCC(=O)O)C1CC[C@H]2[C@@H]3CCC4CC(=O)CC[C@]4(C)[C@H]3CC(=O)[C@]12C (stereo not given in full),,,inhibition [3]: 33%
CC(C)=CCCC(C)C1CC[C@@]2(C)C3=C(CC[C@]12C)[C@@]1(C)CCC(=O)C(C)(C)C1CC3 (stereo not given in full),,12 µM,
CC(=O)OCC(=O)[C@@]1(O)CCC2C3CCC4=CC(=O)CC[C@]4(C)C3CC[C@@]21C (stereo not given in full),,,inhibition [3]: 6%
CC(C)CCCC(C)C1CCC2C3C(CC[C@]12C)[C@@](C)(C[C@@H](CC(=O)O)C(=O)O)C(=O)C[C@@H]3C (stereo not given in full),0.04 µM,,
C[C@]1(C(=O)O)C(=O)CCC2C1C(=O)C[C@@]1(C)C2CC[C@@]12OCOC21COCO1 (stereo not given in full),> 100 µM,,
CC[C@H]1CC(=O)[C@](C)(C[C@@H](CC(=O)O)C(=O)O)C2CC[C@]3(C)C(C(C)CCCC(C)C)CCC3C21 (stereo not given in full),3 µM,,
C[C@@H]1CC2C3CCC4=CC(=O)C=C[C@]4(C)C3C(=O)C[C@]2(C)[C@]12OCOC21COCO1 (stereo not given in full),,> 100 µM,
CC(C)CCCC(C)C1CCC2C3CC[C@@H](C(=O)O)[C@](C)(CCC(=O)O)C3CC[C@]12C (stereo not given in full),21 µM,,
CCOC(=O)C[C@H](C[C@@]1(C)C(=O)C[C@H](CC)C2C3CCC(C(C)CCCC(C)C)[C@@]3(C)CCC21)C(=O)O (stereo not given in full),40 µM,,
CC[C@H]1CC(=O)[C@](C)(CCC(=O)O)C2CC[C@]3(C)C(C(C)CCCC(C)C)CCC3C21 (stereo not given in full),60 µM,,
CC(C)CCCC(C)C1CCC2C3C(CC[C@]12C)[C@@](C)(CCC(=O)O)C(=O)C[C@@H]3C (stereo not given in full),0.9 µM,,
CC(=O)OCC(=O)[C@@]1(O)CCC2C3CCC4=CC(=O)CC[C@]4(C)C3[C@@H](O)C[C@@]21C (stereo not given in full),,,inhibition [3]: 6%
CC(=O)OCC(=O)[C@@]1(O)C(C)CC2C3CCC4=CC(=O)C=C[C@]4(C)C3=CC[C@@]21C (stereo not given in full),,40 µM,

# Continued, in another order:
IC50 [1],IC50 [2],Structure (SMILES),other results
,> 100 µM,CC(C)CCCC(C)C1CCC2C3CCC4=CC(=O)[C@H](CC(=O)O)C[C@]4(C)C3CC[C@]12C (stereo not given in full),
,12 µM,CC(=O)OCC(=O)[C@@]1(O)CC[C@H]2[C@@H]3CCC4=CC(=O)CC[C@]4(C)[C@H]3C(=O)C[C@@]21C [CORTISONE ACETATE],
,56 µM,CCC(CC)C(=O)OCC(=O)[C@@]1(O)CCC2C3CCC4=CC(=O)CC[C@]4(C)C3C(=O)C[C@@]21C (stereo not given in full),
31 µM,,CC(CCC(=O)O)C1CCC2C3C(CC[C@]12C)[C@@](C)(CCC(=O)O)C(=O)C[C@@H]3C (stereo not given in full),
,> 100 µM,CCOC(=O)C[C@@H]1C[C@@]2(C)C(=CC1=O)CCC1C3CCC(C(C)CCCC(C)C)[C@@]3(C)CCC12 (stereo not given in full),
26 µM,,COC(=O)CC[C@@]1(C)C(=O)CCC2C1C(=O)C[C@@]1(C)C2CC[C@@]12OCOC21COCO1 (stereo not given in full),
,> 100 µM,CC[C@H]1CC2=CC(=O)CC[C@]2(C)C2CC[C@]3(C)C(C(C)CCCC(C)C)CCC3C21 (stereo not given in full),
29 µM,,C[C@]1(CCC(=O)O)C(=O)CCC2C1C(=O)C[C@@]1(C)C2CC[C@@]12OCOC21COCO1 (stereo not given in full),
,50 µM,C[C@]12CCC(=O)C=C1CCC1C2C(=O)C[C@@]2(C)C1CC[C@]2(O)C(=O)COC(=O)CC(CC(=O)O)C(=O)O (stereo not given in full),
> 100 µM,,CC(=O)C1CCC2C3CCC(=O)[C@](C)(CCC(=O)O)C3C(=O)C[C@]12C (stereo not given in full),
,24 µM,C[C@]12CCC(=O)C=C1CCC1C2C(=O)C[C@@]2(C)C1CCC2(O)C(=O)COC(=O)CCC(=O)O (stereo not given in full),
,48 µM,CC(C)(CC(=O)O)CC(=O)OCC(=O)[C@@]1(O)CCC2C3CCC4=CC(=O)CC[C@]4(C)[C@@]3(F)[C@@H](O)C[C@@]21C (stereo not given in full),
,15 µM,CC(C)C(=O)OCC(=O)[C@@]1(O)CCC2C3CCC4=CC(=O)CC[C@]4(C)C3C(=O)C[C@@]21C (stereo not given in full),
40 µM,,CC(C)C(=O)OCC(=O)C1CCC2C3CCC(=O)[C@](C)(CCC(=O)O)C3C(=O)C[C@]12C (stereo not given in full),
,> 100 µM,CCC(CC)C(=O)OCC(=O)[C@@]1(O)CCC2C3CCC4=CC(=O)CC[C@]4(C)C3[C@@H](O)C[C@@]21C (stereo not given in full),
